# Rows were chosen to be rich in hits. Some 4.6% of all compounds tested hit in one or more screens of this group.
# CHO parental Ca – counter-screen: ATP calcium response change in parental CHO cells. parental CHO-K1, ATP-induced calcium, Fluo-8 fluorescence. inhibition, % at 5.6 µM. hit rate 0.63% among 330,000. AID 463079;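 active means inhibition above that plate's mean sample inhibition plus 3 SD, cut at about 26% in these data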;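 further: 0% = ATP-challenged DMSO wells and 100% = DMSO wells without ATP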
#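 material = parental CHO cells | also added = ATP as calcium-mobilizing challenge | dosing = single point at 5.6 µM | detection = intracellular calcium via Fluo-8 no-wash fluorescent dye | read-out = % inhibition | benchmarks = low control ATP plus DMSO, high control DMSO only | repeats = one well per compound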
# TAAR1 antag – human TAAR1 antagonism | CHO RD-HGA16 TAAR1, Fluo-8 calcium fluorescence, antagonist | inhibition, % at 3 µM | Q96RJ0 | hit rate 1.5% among 360,000;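 active means inhibition above a per-plate cutoff, the mean inhibition of test compounds on that plate plus 3 SD, cut at about 49% in these data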;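 further: 0% = DMSO plus EC80 beta-PEA response and 100% = DMSO alone without agonist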
#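 Test system – hTAAR1-expressing CHO RD-HGA16 cells, Gα16-coupled · Also added – β-PEA at EC80 concentration, post-compound challenge · Compound – 3 µM, single point · Incubation – dye loading 75 min at 37 °C, then 30 min room temperature · Measured by – Fluo-8 intracellular calcium dye fluorescence, real-time kinetic reads · Benchmarks – vehicle and agonist controls · Replicates – singlicate, one well per test compound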
# TAAR1 ag – agonists of human TAAR1 | activation, % at 3 µM | AID 624467 | hit rate 0.99% among 360,000 | CHO RD-HGA16 TAAR1, Fluo-8 calcium fluorescence; vehicle wells 0%, saturating PEA agonist 100% | Q96RJ0;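 active means activation above the mean activation of all test compounds in the run plus 3 SD, cut at about 38% in these data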
#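 Test system: RD-HGA16 (CHO) cells co-expressing Gα16 and hTAAR1 | Doses: Single dose, 3 µM | Schedule: 17-24 h seeding, 75 min 37 °C dye, 30 min RT | Evaluation: % activation from peak over basal fluorescence ratio, DMSO-to-PEA scaled | Technique: Kinetic Fluo-8 calcium fluorescence | Benchmarks: Low control DMSO, high control PEA (EC100)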
# OX1R antag-1 – blocks the human orexin 1 receptor. CHO/OX1R cells, Fluo-8 calcium fluorescence, orexin A. AID 434989. hit rate 0.43% among 330,000. inhibition, % at 5 µM. O43613;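 active means inhibition above its plate's threshold, mean inhibition of all tested compounds on the plate plus 3 SD, cut at about 37% in these data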;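 further: 0% = orexin A challenge wells and 100% = SB-334867-A antagonist wells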
# Target sequence (O43613 whole entry, looked up): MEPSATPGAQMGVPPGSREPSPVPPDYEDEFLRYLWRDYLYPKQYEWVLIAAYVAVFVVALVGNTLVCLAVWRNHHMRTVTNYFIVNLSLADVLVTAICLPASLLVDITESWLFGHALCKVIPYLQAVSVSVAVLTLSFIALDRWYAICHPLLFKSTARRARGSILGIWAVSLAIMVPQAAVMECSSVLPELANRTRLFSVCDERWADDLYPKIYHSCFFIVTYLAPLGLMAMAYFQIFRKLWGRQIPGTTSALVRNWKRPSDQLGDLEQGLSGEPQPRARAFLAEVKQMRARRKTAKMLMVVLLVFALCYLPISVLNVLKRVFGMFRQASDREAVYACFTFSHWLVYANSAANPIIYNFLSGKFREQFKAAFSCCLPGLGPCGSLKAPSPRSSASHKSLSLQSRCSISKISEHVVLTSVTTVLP
# GPR7 antag – antagonists of human GPR7 (neuropeptides B/W receptor 1); GPR7-expressing cells, fluorescence antagonist assay; P48145; inhibition, % at 4.4 µM; hit rate 1.1% among 290,000; in the data active means inhibition above about 16%, passing the limit was not always enough;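 further: cells stimulated with the agonist NPW; 0% = agonist with vehicle and 100% = vehicle without agonist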
# OX1R antag-2 – antagonists of human orexin 1 receptor (OX1R). O43613. OX1R-expressing cells, FRET antagonist read-out. inhibition, % at 6.6 µM. hit rate 1.8% among 330,000. AID 485270; in the data active means inhibition mostly above about 38%, no sharp cut-off; inactive means mostly below about 40%;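 further: 0% = agonist challenge alone and 100% = reference antagonist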
# TAAR1 ag confirm – human TAAR1 agonism, confirmed. shares compounds with TAAR1 ag. CHO RD-HGA16 TAAR1, Fluo-8 calcium fluorescence; scaled: DMSO 0%, maximal phenethylamine 100%. activation, % at 3 µM. hit rate 82% among 2,400;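 active means activation above a cutoff set at the run's mean compound activation plus 3 SD, cut at about 39% in these data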
# Ga16 ag counter – nonselective agonist in parental cells, TAAR1 agonist counter-screen; hit rate 50% among 2,400; activation, % at 3 µM; shares compounds with TAAR1 ag; CHO-Ga16 parental, Fluo-8 calcium fluorescence; normalized to maximal ATP response, DMSO zero; AID 651787;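 active means activation above the run cutoff, the mean activation over all tested wells plus 3 SD, cut at about 12% in these data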;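 further: 0% = DMSO wells and 100% = maximal ATP response on the peak over basal ratio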
# TAAR1 desensitize – counter-screen for human TAAR1 agonists: agonists that desensitize TAAR1; shares compounds with TAAR1 ag; CHO RD-HGA16 hTAAR1, Fluo-8 calcium, beta-PEA response inhibition; inhibition, % at 3 µM; hit rate 46% among 2,400; AID 651951;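 active means inhibition above the run cutoff, the mean inhibition of all test compounds plus 3 SD, cut at about 49% in these data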;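 further: beta-PEA stimulus applied at its EC80; loss of beta-PEA calcium signal after compound pretreatment read as receptor desensitization; 0% = DMSO with beta-PEA at EC80 and 100% = DMSO alone without agonist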
# Ga16 nonsel ant – counter-screen for TAAR1 agonists: nonselective Ga16 antagonists; shares compounds with TAAR1 ag; CHO-Ga16 ATP-induced calcium, Fluo-8 fluorescence; inhibition, % at 3 µM; hit rate 39% among 2,400;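 active means inhibition above the plate's mean compound inhibition plus 3 SD, computed per plate, cut at about 22% in these data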;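 further: 0% = EC80 ATP with DMSO and 100% = DMSO wells without ATP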
# * hit, by the source's call; / = no result given.
SMILES,CHO parental Ca,TAAR1 antag,TAAR1 ag,OX1R antag-1,GPR7 antag,OX1R antag-2,TAAR1 ag confirm,Ga16 ag counter,TAAR1 desensitize,Ga16 nonsel ant
Cc1ccccc1N1C(=O)NC(=O)/C(=C\c2cc(Br)c(N3CCOCC3)o2)C1=O,0,18,34,3,1,30,/,/,/,/
COC(=O)C1=C(c2ccc(OC(F)(F)F)cc2)C[C@@H]2CC[C@H]1N2C(=O)N1CCc2cc(OC)c(OC)cc2C1,/,-11,-2,/,/,/,/,/,/,/
COc1cc(/C=C/[N+](=O)[O-])ccc1OC(=O)c1cccnc1,/,24,56*,/,-4,/,87*,62*,67*,60*
C[C@]1(O)CCC2C3CC[C@H]4C[C@@H](OC(=O)[C@@H](N)CCCCN)CC[C@]4(C)C3CC[C@@]21C (stereo partly drawn),/,-2,3,/,/,/,/,/,/,/
Cc1cccn2c(=O)c3c(nc12)N1CCc2ccccc2C1C1(C3)C(=O)NC(=O)N(C)C1=O (stereo not drawn),-21,43,22,-14,-12,6,/,/,/,/
O=P(/C=C1\OCc2ccccc21)(Oc1ccccc1)Oc1ccccc1,/,-26,6,/,/,/,/,/,/,/
O=C1NC(=O)N(c2ccccc2)C(=O)/C1=C/C=C/c1ccco1,-6,40,57*,-17,-6,2,30,13*,22,2

# Assay outcomes: PubChem, The Scripps Research Institute Molecular Screening Center
